In article PMC10401071 (Cancer Discovery, 2023):
Read-outs that look alike come from different tables or passages of the source.

How the values were obtained:
[1] = format: in vivo, human
Outline: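 Adults with advanced solid tumours (ECOG 0–1; TP53 wild-type or unknown) received oral test compound on day 1 of 21-day cycles or days 1 and 8 of 28-day cycles, until progression or unacceptable toxicity. Antiemetic prophylaxis followed guidelines. AE incidence and severity were graded per NCI CTCAE v5.0 and summarised descriptively.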

[2] = Pharmacokinetic analysis of blood samples after oral brigimadlin; format: in vivo, human; details: for AUC(0-inf) / Cmax: oral
Outline: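 Oral test compound given to patients with advanced solid tumours, on day 1 of 21-day cycles or days 1 and 8 of 28-day cycles. Cycle 1 blood taken 5 min pre-dose, 1–8 h post-dose on day 1, then once on days 2, 3, 4, 5 and 8. Later cycles: pre-dose and 6 h, day 2, plus days 3 and 8 in cycle 2. Cmax and AUC by noncompartmental analysis.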

[3] = tested on: SJSA-1; details: SJSA-1 proliferation assay, in vitro; cited from earlier work

For Cc1c(C(=O)O)ccc2c3n(nc12)[C@@H]1[C@H](C3)N(CC2CC2)[C@@]2(C(=O)Nc3cc(Cl)ccc32)[C@H]1c1cccc(Cl)c1F [brigimadlin], the “TRAE Gastroesophageal reflux disease, Grade ≥3” value ([1]; D1D8q4w (n = 25)) was 0 n (%), the “TRAE Increased alanine aminotransferase, All grades” value ([1]; D1D8q4w (n = 25)) was 0 n (%) and the “TRAE Increased alanine aminotransferase, Grade ≥3” value ([1]; D1D8q4w (n = 25)) was 0 n (%). The “TRAE Increased aspartate aminotransferase, All grades” value ([1]; D1D8q4w (n = 25)) was 1 (4.0) n (%), the “TRAE Increased aspartate aminotransferase, Grade ≥3” value ([1]; D1D8q4w (n = 25)) was 0 n (%) and the “TRAE Nausea, All grades” value ([1]; D1D8q4w (n = 25)) was 19 (76.0) n (%). The “TRAE Nausea, Grade ≥3” value ([1]; D1D8q4w (n = 25)) was 0 n (%), the “TRAE Neutropenia, All grades” value ([1]; D1D8q4w (n = 25)) was 6 (24.0) n (%) and the “TRAE Neutropenia, Grade ≥3” value ([1]; D1D8q4w (n = 25)) was 5 (20.0) n (%). The “TRAE Thrombocytopenia, Grade ≥3” value ([1]; D1D8q4w (n = 25)) was 5 (20.0) n (%), the “TRAE Vomiting, All grades” value ([1]; D1D8q4w (n = 25)) was 15 (60.0) n (%) and the “TRAE Vomiting, Grade ≥3” value ([1]; D1D8q4w (n = 25)) was 1 (4.0) n (%). The “patients with nausea leading to dose reduction” value ([1]; D1q3w) was “three”, the “patients with thrombocytopenia leading to dose reduction” value ([1]; D1q3w) was “four” and the “serious AE neutropenia” value ([1]; D1q3w) was “three”. For the same molecule, the “serious AE thrombocytopenia” value ([1]; D1q3w) was “three”, the “Any AE” value ([1]; D1q3w (n = 29)) was 29 (100.0) n (%) and the “Any AE (any cause) leading to study drug discontinuation” value ([1]; D1q3w (n = 29)) was 2 (6.9) n (%). For the same molecule, the “Any AE (any cause) leading to study drug dose reduction” value ([1]; D1q3w (n = 29)) was 11 (37.9) n (%), the “Any TRAE” value ([1]; D1q3w (n = 29)) was 27 (93.1) n (%) and the “Any grade ≥3 AE” value ([1]; D1q3w (n = 29)) was 21 (72.4) n (%). The “Any grade ≥3 TRAE” value ([1]; D1q3w (n = 29)) was 17 (58.6) n (%), the “Serious AEs (any cause)” value ([1]; D1q3w (n = 29)) was 9 (31.0) n (%) and the “TRAE Alopecia, All grades” value ([1]; D1q3w (n = 29)) was 6 (20.7) n (%). The “TRAE Alopecia, Grade ≥3” value ([1]; D1q3w (n = 29)) was 0 n (%), the “TRAE Anemia, All grades” value ([1]; D1q3w (n = 29)) was 12 (41.4) n (%) and the “TRAE Anemia, Grade ≥3” value ([1]; D1q3w (n = 29)) was 3 (10.3) n (%). The “TRAE Decreased appetite, All grades” value ([1]; D1q3w (n = 29)) was 10 (34.5) n (%), the “TRAE Decreased appetite, Grade ≥3” value ([1]; D1q3w (n = 29)) was 0 n (%) and the “TRAE Decreased lymphocyte count, All grades” value ([1]; D1q3w (n = 29)) was 5 (17.2) n (%). For the same molecule, the “TRAE Decreased lymphocyte count, Grade ≥3” value ([1]; D1q3w (n = 29)) was 3 (10.3) n (%), the “TRAE Decreased weight, All grades” value ([1]; D1q3w (n = 29)) was 3 (10.3) n (%) and the “TRAE Decreased weight, Grade ≥3” value ([1]; D1q3w (n = 29)) was 0 n (%). For the same molecule, the “TRAE Decreased white blood cell count, All grades” value ([1]; D1q3w (n = 29)) was 9 (31.0) n (%), the “TRAE Decreased white blood cell count, Grade ≥3” value ([1]; D1q3w (n = 29)) was 5 (17.2) n (%) and the “TRAE Diarrhea, All grades” value ([1]; D1q3w (n = 29)) was 8 (27.6) n (%). The “TRAE Diarrhea, Grade ≥3” value ([1]; D1q3w (n = 29)) was 0 n (%), the “TRAE Dysgeusia, All grades” value ([1]; D1q3w (n = 29)) was 5 (17.2) n (%) and the “TRAE Dysgeusia, Grade ≥3” value ([1]; D1q3w (n = 29)) was 0 n (%). For the same molecule, the “TRAE Fatigue, All grades” value ([1]; D1q3w (n = 29)) was 15 (51.7) n (%), the “TRAE Fatigue, Grade ≥3” value ([1]; D1q3w (n = 29)) was 1 (3.4) n (%) and the “TRAE Gastroesophageal reflux disease, All grades” value ([1]; D1q3w (n = 29)) was 2 (6.9) n (%). For the same molecule, the “TRAE Gastroesophageal reflux disease, Grade ≥3” value ([1]; D1q3w (n = 29)) was 0 n (%), the “TRAE Increased alanine aminotransferase, All grades” value ([1]; D1q3w (n = 29)) was 3 (10.3) n (%) and the “TRAE Increased alanine aminotransferase, Grade ≥3” value ([1]; D1q3w (n = 29)) was 0 n (%). For the same molecule, the “TRAE Increased aspartate aminotransferase, All grades” value ([1]; D1q3w (n = 29)) was 4 (13.8) n (%), the “TRAE Increased aspartate aminotransferase, Grade ≥3” value ([1]; D1q3w (n = 29)) was 0 n (%) and the “TRAE Nausea, All grades” value ([1]; D1q3w (n = 29)) was 21 (72.4) n (%). The “TRAE Nausea, Grade ≥3” value ([1]; D1q3w (n = 29)) was 4 (13.8) n (%), the “TRAE Neutropenia, Grade ≥3” value ([1]; D1q3w (n = 29)) was 8 (27.6) n (%) and the “TRAE Thrombocytopenia, All grades” value ([1]; D1q3w (n = 29)) was 15 (51.7) n (%). For the same molecule, the “TRAE Thrombocytopenia, Grade ≥3” value ([1]; D1q3w (n = 29)) was 9 (31.0) n (%), the “TRAE Vomiting, All grades” value ([1]; D1q3w (n = 29)) was 13 (44.8) n (%) and the “TRAE Vomiting, Grade ≥3” value ([1]; D1q3w (n = 29)) was 0 n (%). The “TRAE neutropenia grade 3” value ([1]; all 54 patients) was 9.3%, the “TRAE neutropenia grade 4” value ([1]; all 54 patients) was 14.8% and the “TRAE thrombocytopenia grade 3” value ([1]; all 54 patients) was 13.0%. The “TRAE thrombocytopenia grade 4” value ([1]; all 54 patients) was 13.0%, the “grade ≥3 TRAE neutropenia” value ([1]; all 54 patients) was 24.1% and the “grade ≥3 TRAE thrombocytopenia” value ([1]; all 54 patients) was 25.9%. For the same molecule, the “patients with a grade ≥3 AE” value ([1]; all 54 patients) was 61.1%, the “patients with a serious AE” value ([1]; all 54 patients) was 33.3% and the “patients with grade ≥3 TRAEs” value ([1]; all 54 patients) was 46.3%. For the same molecule, the “patients with investigator-reported TRAEs” value ([1]; all 54 patients) was 92.6%, the TRAE nausea ([1]; all 54 patients, all grades) was 74.1% and the TRAE vomiting ([1]; all 54 patients, all grades) was 51.9%. The “treatment discontinuation due to a hematologic TRAE” value ([1]; both treatment arms) was “no patient discontinued treatment with brigimadlin due to a hematologic TRAE”, the “dose linearity of plasma exposure (Cmax and AUC0-inf)” value ([2]; after the first dose, both arms, dose range 5 to 80 mg) was “no significant deviation from linearity” and the “dose linearity of plasma exposure (Cmax and AUC0-inf)” value ([2]; dose range 10 to 60 mg) was “no significant deviation from linearity”. For the same molecule, the AUC(0-inf) ([2]; human, plasma, 60 mg) was 121 µM·h, the Cmax ([2]; human, plasma, 60 mg) was 2.48 µM and the AUC(0-inf) ([2]; human, plasma, 80 mg) was 339 µM·h. For the same molecule, the Cmax ([2]; human, plasma, 80 mg) was 4.8 µM, the half-life ([2]; human, plasma, po, half-life, patients, as summarised in Discussion) was 30 to 60 h and the IC50 [3] was 12 nM.
